Measurements from ChEMBL document CHEMBL4321820, “Identification and Optimization of Mechanism-Based Fluoroallylamine Inhibitors of Lysyl Oxidase-like 2/3” (J Med Chem, 2019).
Active and inactive are the calls of the source. The rule behind the calls is not given here.

How the values were obtained:
[1] = tested on: Mus musculus; test: Antifibrotic activity in CCl4-induced BALB/c mouse model of liver fibrosis assessed as reduction in liver fibrosis area at 5 mg/kg, po administered once daily at week 4 to 6 by picro-sirius red staining based microscopy; type: functional, organism-based
Procedure, shortened: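 Female BALB/c mice given CCl4 i.p. (1 mL/kg of 25% CCl4 in olive oil) twice weekly for 6 weeks; sacrificed 48 h after last dose. Test articles oral, once daily: prophylactic weeks 1-6 or therapeutic weeks 4-6; imatinib control 50 mg/kg daily weeks 1-6. One formalin-fixed liver lobe stained for Picro Sirius Red and α-SMA; fibrotic area as % of total liver area; mean ± SEM, one-way ANOVA with Dunnett's test.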

[2] = biological target: T1, Lysyl oxidase homolog 2 (Homo sapiens, UniProt Q9Y4K0); test: Inhibition of LOXL2 in human IMR90 cells using putrescine as substrate preincubated with enzyme for 30 mins followed by substrate addition and measured every 2.5 mins for 30 mins by Amplex-Red oxidation assay; type: cell-based
T1 sequence (Q9Y4K0 whole entry): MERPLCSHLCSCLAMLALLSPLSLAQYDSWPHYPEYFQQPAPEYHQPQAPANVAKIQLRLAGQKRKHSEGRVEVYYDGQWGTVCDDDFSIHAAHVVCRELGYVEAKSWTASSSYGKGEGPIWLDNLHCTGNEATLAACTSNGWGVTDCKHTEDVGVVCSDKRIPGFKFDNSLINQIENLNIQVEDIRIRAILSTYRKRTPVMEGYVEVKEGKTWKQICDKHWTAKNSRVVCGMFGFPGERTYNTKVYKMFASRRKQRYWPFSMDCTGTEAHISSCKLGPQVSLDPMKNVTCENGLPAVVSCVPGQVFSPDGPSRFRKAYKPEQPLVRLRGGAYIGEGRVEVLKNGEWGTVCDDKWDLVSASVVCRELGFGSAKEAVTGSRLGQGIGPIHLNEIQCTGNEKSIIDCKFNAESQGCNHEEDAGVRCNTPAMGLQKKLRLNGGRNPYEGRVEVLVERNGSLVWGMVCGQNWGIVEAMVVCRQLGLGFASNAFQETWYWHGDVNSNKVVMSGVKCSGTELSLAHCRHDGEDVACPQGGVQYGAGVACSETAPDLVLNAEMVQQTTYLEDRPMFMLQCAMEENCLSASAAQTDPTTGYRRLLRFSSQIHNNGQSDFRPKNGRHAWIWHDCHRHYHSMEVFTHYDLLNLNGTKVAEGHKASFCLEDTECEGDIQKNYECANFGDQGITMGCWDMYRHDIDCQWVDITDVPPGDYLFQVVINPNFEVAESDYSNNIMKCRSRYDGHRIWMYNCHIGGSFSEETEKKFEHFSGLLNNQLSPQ
Procedure, shortened: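 IMR90 fibroblasts grown in MEM/10% FBS to 80% confluence, then 48-72 h in phenol-red-free 0.1% FBS medium. Conditioned medium concentrated 40-fold (10 kDa). LOX and LOXL2 separated on a 50 kDa filter in 6 M urea/borate, then diluted back to 1.2 M urea. Preincubated 30 min at 37 °C with compound; Amplex Red/HRP/putrescine readout every 2.5 min over 30 min.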

SMILES: CCOC(=O)c1ccc2c(c1)c(-c1cccc(S(=O)(=O)N(C)C)c1)c(C)n2C/C(F)=C/CN.Cl
- inhibition [1]: Active

SMILES: Cc1c(-c2cccc(S(=O)(=O)N(C)C)c2)c2cc(C(=O)O)ccc2n1C/C(F)=C/CN.Cl
- IC50 [2]: 9 nM
